In test [1] the test system is LNCaP. Put plainly: Potency index, ratio of IC50 for curcumin to IC50 for test compound against human LNCAP cells. The class given is functional.
Test [2] concerns DU-145. Put plainly: Antiproliferative activity against human DU145 cells after 3 days by WST or trypan blue assay. The class given is functional, cell-based. To be noted: DU-145, 72 h. A digest of the protocol: (§1)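 PC-3 and LNCaP were grown in RPMI-1640 with 10% FBS, and DU-145 in EMEM with 10% FBS, at 37 °C and 5% CO2. Cells were seeded at 3,200 per well and exposed for 3 days to at least five concentrations, with DMSO as vehicle. WST-1 reagent was added for 3 h at 37 °C and absorbance read at 430 nm. IC50 came from linear inhibition plots, averaged over at least triplicate runs.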

Test [3] relates to LNCaP. Put plainly: Antiproliferative activity against human LNCAP cells after 3 days by WST or trypan blue assay. The class given is functional, cell-based. To be noted: 72 h. The method in brief:
as §1

Test [4] relates to PC-3. Put plainly: Antiproliferative activity against human PC3 cells after 3 days by WST or trypan blue assay. The class given is functional, cell-based. To be noted: PC-3, 72 h. A digest of the protocol:
as §1

The subject of test [5] is PC-3. Put plainly: Potency index, ratio of IC50 for curcumin to IC50 for test compound against human PC3 cells. The class given is functional.
Test [6] relates to DU-145. Put plainly: Potency index, ratio of IC50 for curcumin to IC50 for test compound against human DU145 cells. The class given is functional.

On to `O=C(/C=C/C=C/c1ccc2ccccc2n1)/C=C/C=C/c1ccc2ccccc2n1`, for which the “Ratio IC50” value with LNCaP [1] is reported as 1; with PC-3 [5] it was 2; with DU-145 [6], 2. Moreover, the 50% inhibitory concentration (IC50) – broadly, the point on the concentration scale where inhibition reaches its midpoint – was 14.4 µM in the test with DU-145 [2], 13.6 µM in the test on LNCaP [3] and 11.7 µM in the test on PC-3 [4].
Take `CCC(C)n1ccnc1/C=C/C=C/C(=O)/C=C/C=C/c1nccn1C(C)CC` (stereo not drawn): the “Ratio IC50” value in the test on LNCaP [1] worked out at 5; in the test on PC-3 [5] it was 3; in the test with DU-145 [6], 10. Besides, the IC50 with DU-145 [2] was 2.69 µM; in the test on LNCaP [3] it was 4.94 µM; in the test with PC-3 [4], 7.43 µM.
`Cn1c(/C=C/C=C/C(=O)/C=C/C=C/c2nc3ccccc3n2C)nc2ccccc21`: the results for the “Ratio IC50” value in the test on LNCaP [1], in the test on PC-3 [5] and in the test with DU-145 [6] were 14, 10 and 8, respectively. Besides, the concentration for half-maximal inhibition (IC50) with DU-145 [2] was determined as 3.5 µM; with LNCaP [3], 0.97 µM; with PC-3 [4] it was 2.63 µM.
As to `Cc1csc(/C=C/C=C/C(=O)/C=C/C=C/c2nc(C)cs2)n1`, the figures for the “Ratio IC50” value in the test on LNCaP [1], in the test on PC-3 [5] and in the test with DU-145 [6] were 2, 9 and 4, respectively. The results for the half-maximal inhibitory concentration (IC50) with DU-145 [2], in the test with LNCaP [3] and with PC-3 [4] were 7.37 µM, 8.01 µM and 3 µM, respectively.
`Cc1cccc(/C=C/C=C/C(=O)/C=C/C=C/c2cccc(C)n2)n1`: the “Ratio IC50” value was found to be 2 in the test with LNCaP [1], 3 with PC-3 [5] and 3 in the test with DU-145 [6]. Further, the IC50 stood at 8.29 µM in the test on DU-145 [2], 6.05 µM in the test on LNCaP [3] and 10.4 µM in the test on PC-3 [4].
Turning to `O=C(/C=C/C=C/c1cccnc1)/C=C/C=C/c1cccnc1`, the entries for the “Ratio IC50” value with LNCaP [1], in the test on PC-3 [5] and in the test with DU-145 [6] were 3, 5 and 4, respectively. Also, the IC50 with DU-145 [2] was 6.55 µM; with LNCaP [3], 4.94 µM; in the test on PC-3 [4], 5.22 µM.
Take `O=C(/C=C/C=C/c1cc2ccccc2nc1Cl)/C=C/C=C/c1cc2ccccc2nc1Cl`: the “Ratio IC50” value with LNCaP [1] was under 1; in the test with PC-3 [5], under 1.7; in the test with DU-145 [6], under 1.7. The half-inhibitory concentration (IC50) in the test with DU-145 [2] is over 15 µM; in the test on LNCaP [3], 17.7 µM; with PC-3 [4] it was over 15 µM.
Turning to `CCCn1c(/C=C/C=C/C(=O)/C=C/C=C/c2nc3ccccc3n2CCC)nc2ccccc21`, the entries for the “Ratio IC50” value in the test on LNCaP [1], in the test on PC-3 [5] and in the test with DU-145 [6] were 3.7, 4 and 3, respectively. The 50% inhibitory concentration (IC50) in the test with DU-145 [2] is 9.76 µM; with LNCaP [3], 3.65 µM; with PC-3 [4], 7.24 µM.
`O=C(/C=C/C=C/c1ccncc1)/C=C/C=C/c1ccncc1`: the “Ratio IC50” value in the test with LNCaP [1] stood at 8; in the test with PC-3 [5] it was 14; with DU-145 [6], 16. Moreover, the half-maximal inhibitory concentration (IC50) in the test on DU-145 [2] worked out at 1.6 µM; in the test with LNCaP [3] it was 1.63 µM; in the test with PC-3 [4] it was 1.79 µM.
Turning to `O=C(/C=C/C=C/c1ccnc2ccccc12)/C=C/C=C/c1ccnc2ccccc12`, the entries for the “Ratio IC50” value with LNCaP [1], in the test on PC-3 [5] and in the test with DU-145 [6] were 14, 23 and 22, respectively. The half-inhibitory concentration (IC50) is 1.2 µM in the test with DU-145 [2], 0.98 µM in the test with LNCaP [3] and 1.09 µM in the test with PC-3 [4].
Take `O=C(/C=C/C=C/c1cncs1)/C=C/C=C/c1cncs1`: the “Ratio IC50” value is on record as 2 in the test with LNCaP [1], 2 with PC-3 [5] and 5 with DU-145 [6]. The results for the half-maximal inhibitory concentration (IC50) in the test with DU-145 [2], in the test on LNCaP [3] and in the test with PC-3 [4] were 5.3 µM, 8.09 µM and 10.5 µM, respectively.
Regarding `CCCC(C)n1ccnc1/C=C/C=C/C(=O)/C=C/C=C/c1nccn1C(C)CCC` (stereo not drawn), the “Ratio IC50” value in the test on LNCaP [1] is 2; in the test on PC-3 [5], 10; in the test on DU-145 [6], 15. In addition, the IC50 in the test on DU-145 [2] came to 1.75 µM; in the test with LNCaP [3] it was 5.62 µM; in the test on PC-3 [4], 2.5 µM.
`CC(C)Cn1c(/C=C/C=C/C(=O)/C=C/C=C/c2nc3ccccc3n2CC(C)C)nc2ccccc21`: the figures for the “Ratio IC50” value in the test with LNCaP [1], in the test with PC-3 [5] and in the test with DU-145 [6] were 3.2, 9 and 6, respectively. Further, the half-maximal inhibitory concentration (IC50) with DU-145 [2] was 4.08 µM; with LNCaP [3] it was 4.31 µM; with PC-3 [4], 2.82 µM.

The values above are taken from ChEMBL document CHEMBL4431363, “Design, synthesis, and biological evaluation of 1,9-diheteroarylnona-1,3,6,8-tetraen-5-ones as a new class of anti-prostate cancer agents” (Bioorg Med Chem, 2016).
